Experimental data as given in ChEMBL document CHEMBL2407081, “Discovery of potent, isoform-selective inhibitors of histone deacetylase containing chiral heterocyclic capping groups and a N-(2-aminophenyl)benzamide binding unit” (J Med Chem, 2013).
pIC50: −log10 of the molar value. ≈ marks a conversion by molar mass, not a printed value. Calls of active or inactive are those of the source. No cut-off for these calls is given here.

Tests used:
[1] = target: Cytochrome P450 2C19 (Homo sapiens, UniProt P33261); experiment: Inhibition of CYP2C19 (unknown origin); format: ADME
Sequence of Cytochrome P450 2C19 (P33261 whole entry): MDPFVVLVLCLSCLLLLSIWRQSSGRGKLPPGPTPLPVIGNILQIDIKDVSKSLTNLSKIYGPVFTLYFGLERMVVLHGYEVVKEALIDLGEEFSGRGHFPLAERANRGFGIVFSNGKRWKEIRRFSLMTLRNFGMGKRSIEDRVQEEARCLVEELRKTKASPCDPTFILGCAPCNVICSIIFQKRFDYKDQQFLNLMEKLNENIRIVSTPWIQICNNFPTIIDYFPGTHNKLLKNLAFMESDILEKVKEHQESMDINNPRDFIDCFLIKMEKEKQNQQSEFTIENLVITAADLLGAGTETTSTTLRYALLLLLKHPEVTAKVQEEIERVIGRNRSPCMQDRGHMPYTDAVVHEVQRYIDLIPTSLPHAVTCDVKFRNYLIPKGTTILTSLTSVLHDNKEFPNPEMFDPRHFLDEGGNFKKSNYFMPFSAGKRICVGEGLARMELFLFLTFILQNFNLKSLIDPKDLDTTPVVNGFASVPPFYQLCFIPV

[2] = system: Jurkat; experiment: Cell cycle arrest in human Jurkat cells assessed as accumulation at sub-G1 phase at 1 uM after 24 hrs by FITC/propidium iodide staining-based FACS flow cytometric analysis (reference value: 6.8%); format: functional
Procedure, shortened: (§1)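 HeLa and Jurkat human cells were cultured for 24 h with compound at two concentrations. The control was an equal volume of the DMSO diluent. Cellular DNA and protein content were then measured by flow cytometry, and the percentage of cells in sub-G1, G0/G1, S and G2/M was read out.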

[3] = system: A549; experiment: Cytotoxicity against human A549 cells assessed as growth inhibition by measuring cellular ATP level after 72 hrs by cell-titer glo assay; format: functional, cell-based; settings: A549, 72 h
[4] = Kinetic solubility of the compound; format: physicochemical; settings: read-out: Kinetic_solubility
Procedure, shortened: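 Solubility was measured by chemiluminescent nitrogen detection.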

[5] = system: Jurkat; experiment: Cell cycle arrest in human Jurkat cells assessed as accumulation at G0/G1 phase at 1 uM after 24 hrs by FITC/propidium iodide staining-based FACS flow cytometric analysis (reference value: 55.5%); format: functional; procedure, shortened: as §1
[6] = target: Cytochrome P450 2D6 (Homo sapiens, UniProt P10635); experiment: Inhibition of CYP2D6 (unknown origin); format: ADME
Sequence of Cytochrome P450 2D6 (P10635 whole entry): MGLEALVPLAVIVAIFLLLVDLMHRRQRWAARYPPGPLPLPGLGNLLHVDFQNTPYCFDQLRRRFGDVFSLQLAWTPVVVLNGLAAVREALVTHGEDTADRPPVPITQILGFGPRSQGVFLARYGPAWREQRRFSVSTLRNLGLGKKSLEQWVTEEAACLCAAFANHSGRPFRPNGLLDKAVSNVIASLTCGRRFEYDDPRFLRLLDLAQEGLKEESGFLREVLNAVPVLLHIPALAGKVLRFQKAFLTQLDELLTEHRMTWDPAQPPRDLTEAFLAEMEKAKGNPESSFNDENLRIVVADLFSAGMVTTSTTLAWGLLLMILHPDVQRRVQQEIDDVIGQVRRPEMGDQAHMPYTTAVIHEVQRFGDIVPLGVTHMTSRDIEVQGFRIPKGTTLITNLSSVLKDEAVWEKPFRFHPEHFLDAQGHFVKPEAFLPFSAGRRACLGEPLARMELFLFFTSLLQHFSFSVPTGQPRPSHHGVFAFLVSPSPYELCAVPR

[7] = target: Histone deacetylase 3/NCoR1 (Homo sapiens) (UniProt O15379+O75376); experiment: Inhibition of recombinant HDAC3-NCoR1 (unknown origin) assessed as slow tight binding at 0.02 to 20 uM; format: protein-complex assay
[8] = target: Cytochrome P450 3A4 (Homo sapiens, UniProt P08684); experiment: Inhibition of CYP3A4 (unknown origin) using vivid green as substrate; format: ADME
Sequence of Cytochrome P450 3A4 (P08684 whole entry): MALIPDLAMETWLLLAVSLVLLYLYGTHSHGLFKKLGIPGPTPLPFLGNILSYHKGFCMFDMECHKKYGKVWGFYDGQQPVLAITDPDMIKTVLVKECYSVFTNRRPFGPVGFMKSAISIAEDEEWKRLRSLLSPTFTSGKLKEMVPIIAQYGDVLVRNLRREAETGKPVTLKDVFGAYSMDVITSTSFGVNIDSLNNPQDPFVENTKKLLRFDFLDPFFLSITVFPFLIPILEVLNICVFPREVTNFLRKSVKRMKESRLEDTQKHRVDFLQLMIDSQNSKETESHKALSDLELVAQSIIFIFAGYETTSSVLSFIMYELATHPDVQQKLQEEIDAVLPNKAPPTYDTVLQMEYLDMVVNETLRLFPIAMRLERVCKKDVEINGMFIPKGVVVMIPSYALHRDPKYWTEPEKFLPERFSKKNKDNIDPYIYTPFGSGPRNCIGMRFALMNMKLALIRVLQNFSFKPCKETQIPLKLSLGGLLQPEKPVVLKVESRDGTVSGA

[9] = target: T1, Protein deacetylase HDAC6 (Homo sapiens, UniProt Q9UBN7); experiment: Inhibition of recombinant His-tagged HDAC6 (unknown origin) using Fluor-de-Lys SIRT1 as substrate incubated for 3 hrs prior to substrate addition measured after 60 mins by fluorescence plate reader analysis
T1 sequence (Q9UBN7 whole entry): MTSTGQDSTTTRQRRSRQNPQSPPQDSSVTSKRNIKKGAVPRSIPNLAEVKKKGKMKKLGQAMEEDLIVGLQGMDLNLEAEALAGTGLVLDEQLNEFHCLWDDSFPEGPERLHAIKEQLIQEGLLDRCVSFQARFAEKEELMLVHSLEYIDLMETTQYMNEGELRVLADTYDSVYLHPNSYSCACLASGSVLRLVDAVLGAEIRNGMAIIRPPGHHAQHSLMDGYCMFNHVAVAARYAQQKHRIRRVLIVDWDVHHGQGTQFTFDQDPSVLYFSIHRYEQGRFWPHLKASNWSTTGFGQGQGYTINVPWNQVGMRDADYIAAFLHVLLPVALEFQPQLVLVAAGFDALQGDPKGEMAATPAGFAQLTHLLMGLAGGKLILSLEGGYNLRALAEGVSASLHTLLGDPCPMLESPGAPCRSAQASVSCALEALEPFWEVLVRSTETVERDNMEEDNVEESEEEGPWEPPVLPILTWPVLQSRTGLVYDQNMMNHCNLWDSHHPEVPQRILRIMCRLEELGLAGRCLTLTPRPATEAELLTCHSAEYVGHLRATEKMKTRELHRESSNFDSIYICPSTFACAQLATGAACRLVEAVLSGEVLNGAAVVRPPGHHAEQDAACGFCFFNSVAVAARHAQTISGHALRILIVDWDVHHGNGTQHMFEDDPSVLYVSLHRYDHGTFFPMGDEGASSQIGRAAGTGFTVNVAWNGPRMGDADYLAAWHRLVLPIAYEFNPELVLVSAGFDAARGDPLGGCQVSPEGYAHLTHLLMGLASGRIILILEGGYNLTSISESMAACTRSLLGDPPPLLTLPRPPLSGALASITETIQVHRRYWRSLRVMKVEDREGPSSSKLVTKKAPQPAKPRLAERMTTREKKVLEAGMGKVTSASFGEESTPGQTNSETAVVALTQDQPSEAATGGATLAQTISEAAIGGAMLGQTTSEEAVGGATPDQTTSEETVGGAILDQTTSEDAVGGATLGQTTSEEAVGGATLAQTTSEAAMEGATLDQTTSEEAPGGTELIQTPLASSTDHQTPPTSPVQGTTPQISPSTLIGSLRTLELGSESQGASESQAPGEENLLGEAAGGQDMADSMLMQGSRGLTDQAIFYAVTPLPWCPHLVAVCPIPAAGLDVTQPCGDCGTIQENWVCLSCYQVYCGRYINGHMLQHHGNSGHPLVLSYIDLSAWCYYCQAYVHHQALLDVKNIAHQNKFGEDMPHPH

[10] = target: Histone deacetylase 3/NCoR1 (Homo sapiens, UniProt O15379); experiment: Inhibition of recombinant HDAC3-NCoR1 (unknown origin) using MAL as substrate incubated for 3 hrs prior to substrate addition measured after 60 mins by fluorescence plate reader analysis; format: protein-complex assay
Sequence of Histone deacetylase 3/NCoR1 (O15379 whole entry): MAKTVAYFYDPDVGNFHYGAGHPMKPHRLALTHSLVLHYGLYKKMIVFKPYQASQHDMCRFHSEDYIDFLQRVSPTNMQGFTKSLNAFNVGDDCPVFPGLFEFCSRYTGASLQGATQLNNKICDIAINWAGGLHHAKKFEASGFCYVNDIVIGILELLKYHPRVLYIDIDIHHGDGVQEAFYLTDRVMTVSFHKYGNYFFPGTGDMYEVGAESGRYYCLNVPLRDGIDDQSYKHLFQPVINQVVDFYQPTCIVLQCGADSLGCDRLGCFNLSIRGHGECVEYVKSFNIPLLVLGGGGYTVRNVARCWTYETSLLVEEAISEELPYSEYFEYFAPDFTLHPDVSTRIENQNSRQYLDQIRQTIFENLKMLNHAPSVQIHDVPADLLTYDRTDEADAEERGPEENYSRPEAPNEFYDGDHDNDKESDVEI
Sequence of Histone deacetylase 3/NCoR1 (O75376 whole entry, further chain): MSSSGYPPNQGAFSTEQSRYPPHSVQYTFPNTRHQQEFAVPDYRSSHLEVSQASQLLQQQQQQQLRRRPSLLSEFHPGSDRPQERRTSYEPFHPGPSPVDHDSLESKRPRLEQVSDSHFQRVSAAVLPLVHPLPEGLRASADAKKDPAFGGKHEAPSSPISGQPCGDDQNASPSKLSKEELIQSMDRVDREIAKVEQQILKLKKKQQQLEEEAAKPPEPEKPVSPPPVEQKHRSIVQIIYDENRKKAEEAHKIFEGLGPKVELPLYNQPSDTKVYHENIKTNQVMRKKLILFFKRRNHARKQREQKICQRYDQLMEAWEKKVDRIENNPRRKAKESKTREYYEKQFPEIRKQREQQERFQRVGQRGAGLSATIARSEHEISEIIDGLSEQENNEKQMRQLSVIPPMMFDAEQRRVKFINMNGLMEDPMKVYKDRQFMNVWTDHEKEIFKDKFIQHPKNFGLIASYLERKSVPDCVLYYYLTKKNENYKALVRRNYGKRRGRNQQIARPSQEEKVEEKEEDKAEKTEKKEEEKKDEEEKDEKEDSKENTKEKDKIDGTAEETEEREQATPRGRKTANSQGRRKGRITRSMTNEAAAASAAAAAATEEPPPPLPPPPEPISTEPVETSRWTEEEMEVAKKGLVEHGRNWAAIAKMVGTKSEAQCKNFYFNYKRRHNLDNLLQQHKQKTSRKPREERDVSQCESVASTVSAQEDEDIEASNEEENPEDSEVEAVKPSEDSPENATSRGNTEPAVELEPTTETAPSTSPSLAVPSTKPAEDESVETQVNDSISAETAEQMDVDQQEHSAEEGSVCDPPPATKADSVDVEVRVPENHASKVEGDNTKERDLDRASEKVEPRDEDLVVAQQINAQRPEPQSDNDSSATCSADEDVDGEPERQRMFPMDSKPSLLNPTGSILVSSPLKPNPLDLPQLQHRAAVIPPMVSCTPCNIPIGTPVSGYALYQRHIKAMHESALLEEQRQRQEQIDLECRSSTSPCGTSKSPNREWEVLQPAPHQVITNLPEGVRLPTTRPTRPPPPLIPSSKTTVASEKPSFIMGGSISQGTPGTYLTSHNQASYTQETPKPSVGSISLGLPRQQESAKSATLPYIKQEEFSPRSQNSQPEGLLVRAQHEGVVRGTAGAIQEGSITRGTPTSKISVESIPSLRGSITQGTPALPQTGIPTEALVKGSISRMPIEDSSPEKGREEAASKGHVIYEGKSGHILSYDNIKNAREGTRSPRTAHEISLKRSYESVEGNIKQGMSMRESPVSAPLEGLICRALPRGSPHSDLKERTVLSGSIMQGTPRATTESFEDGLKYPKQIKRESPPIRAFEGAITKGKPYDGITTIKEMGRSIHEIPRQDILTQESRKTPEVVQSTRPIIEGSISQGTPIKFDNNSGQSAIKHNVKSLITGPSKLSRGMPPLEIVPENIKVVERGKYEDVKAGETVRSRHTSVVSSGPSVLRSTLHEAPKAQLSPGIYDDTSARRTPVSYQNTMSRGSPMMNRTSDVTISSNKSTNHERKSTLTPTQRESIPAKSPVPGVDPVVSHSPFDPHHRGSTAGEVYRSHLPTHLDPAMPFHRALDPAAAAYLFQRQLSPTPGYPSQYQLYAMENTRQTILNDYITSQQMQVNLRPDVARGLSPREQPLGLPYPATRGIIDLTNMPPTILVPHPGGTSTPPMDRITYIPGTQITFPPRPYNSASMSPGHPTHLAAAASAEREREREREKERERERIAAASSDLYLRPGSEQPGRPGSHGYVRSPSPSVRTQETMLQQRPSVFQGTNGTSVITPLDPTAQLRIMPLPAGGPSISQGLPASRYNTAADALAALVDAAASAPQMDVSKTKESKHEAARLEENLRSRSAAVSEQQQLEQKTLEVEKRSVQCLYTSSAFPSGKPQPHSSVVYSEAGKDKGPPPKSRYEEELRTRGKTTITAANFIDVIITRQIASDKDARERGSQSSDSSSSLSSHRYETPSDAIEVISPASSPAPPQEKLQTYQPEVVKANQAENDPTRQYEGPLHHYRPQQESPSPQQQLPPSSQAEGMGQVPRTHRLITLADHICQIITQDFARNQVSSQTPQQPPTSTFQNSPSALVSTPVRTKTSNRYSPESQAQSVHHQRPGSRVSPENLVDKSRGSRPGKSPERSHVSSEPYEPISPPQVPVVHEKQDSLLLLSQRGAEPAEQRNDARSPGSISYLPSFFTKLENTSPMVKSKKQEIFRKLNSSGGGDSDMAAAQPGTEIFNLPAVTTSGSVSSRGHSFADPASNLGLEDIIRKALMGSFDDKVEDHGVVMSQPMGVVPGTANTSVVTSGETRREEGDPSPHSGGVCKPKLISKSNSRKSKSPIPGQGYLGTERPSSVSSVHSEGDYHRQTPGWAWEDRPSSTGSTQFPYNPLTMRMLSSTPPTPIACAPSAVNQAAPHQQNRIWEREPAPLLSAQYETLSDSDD

[11] = system: DU-145; experiment: Cytotoxicity against human DU145 cells assessed as growth inhibition by measuring cellular ATP level after 72 hrs by cell-titer glo assay; format: functional, cell-based; settings: DU-145, 72 h
[12] = system: HCT-116; experiment: Cytotoxicity against human HCT116 cells assessed as growth inhibition by measuring cellular ATP level after 72 hrs by cell-titer glo assay; format: functional, cell-based; settings: HCT-116, 72 h
[13] = system: HeLa; experiment: Induction of apoptosis in human HeLa cells assessed as PARP cleavage at 1 to 10 uM after 24 hrs by Western blot analysis; format: functional, cell-based
[14] = system: MCF7; experiment: Cytotoxicity against human MCF7 cells assessed as growth inhibition by measuring cellular ATP level after 72 hrs by cell-titer glo assay; format: functional, cell-based; settings: MCF7, 72 h
[15] = system: Jurkat; experiment: Cell cycle arrest in human Jurkat cells assessed as accumulation at S phase at 10 uM after 24 hrs by FITC/propidium iodide staining-based FACS flow cytometric analysis (reference value: 15.3%); format: functional; procedure, shortened: as §1
[16] = Permeability of the compound by PAMPA; format: ADME; settings: read-out: permeability
[17] = system: Jurkat; experiment: Induction of apoptosis in human Jurkat cells assessed as PARP cleavage at 1 to 10 uM after 24 hrs by Western blot analysis; format: functional, cell-based
[18] = system: Jurkat; experiment: Cell cycle arrest in human Jurkat cells assessed as accumulation at sub-G1 phase at 10 uM after 24 hrs by FITC/propidium iodide staining-based FACS flow cytometric analysis (reference value: 2%); format: functional; procedure, shortened: as §1
[19] = system: HeLa; experiment: Cell cycle arrest in human HeLa cells assessed as accumulation at G2/M phase at 10 uM after 24 hrs by FITC/propidium iodide staining-based FACS flow cytometric analysis; format: functional; procedure, shortened: as §1
[20] = target: Histone deacetylase 1 (Homo sapiens, UniProt Q13547); experiment: Inhibition of recombinant C-terminal FLAG-tagged HDAC1 (unknown origin) expressed in Escherichia coli BL21 using MAL as substrate incubated for 1 hr prior to substrate addition measured after 60 mins by fluorescence plate reader analysis
Sequence of Histone deacetylase 1 (Q13547 whole entry): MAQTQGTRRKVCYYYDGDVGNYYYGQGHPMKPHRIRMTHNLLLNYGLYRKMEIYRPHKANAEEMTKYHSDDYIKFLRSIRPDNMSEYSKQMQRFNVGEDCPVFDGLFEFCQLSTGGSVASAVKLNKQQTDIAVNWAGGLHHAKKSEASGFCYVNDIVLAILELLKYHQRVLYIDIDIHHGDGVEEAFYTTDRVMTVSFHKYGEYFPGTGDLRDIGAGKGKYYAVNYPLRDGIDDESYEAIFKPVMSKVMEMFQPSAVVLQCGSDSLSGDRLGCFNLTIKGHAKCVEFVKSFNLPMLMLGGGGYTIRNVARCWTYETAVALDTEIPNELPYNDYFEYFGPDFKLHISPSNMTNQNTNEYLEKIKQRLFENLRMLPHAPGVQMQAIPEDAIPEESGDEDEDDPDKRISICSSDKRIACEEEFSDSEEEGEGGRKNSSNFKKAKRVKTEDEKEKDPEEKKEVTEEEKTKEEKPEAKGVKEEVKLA

Nc1ccccc1NC(=O)c1ccc(CNC2=N[C@@H](c3ccccc3)CS2)cc1
pIC50 [1]: 4.49
Activity [2]: 36.6%
pIC50 [3]: 5.24
solubility kinetic [4]: 239 µM (≈ 96.2 µg/mL)
Activity [5]: 48.1%
pIC50 [6]: 7.10
inhibition [7]: Active
pIC50 [8]: 4.80
pIC50 [9]: < 4.70
pIC50 [10]: 7.92
pIC50 [11]: 5.19
pIC50 [12]: 5.66
Activity [13]: inactive
pIC50 [14]: 5.27
Activity [15]: 35.1%
Papp [16]: 51 ×10⁻⁶ cm/s
Activity [17]: Active
Activity [18]: 19.5%
Activity [19]: Active
pIC50 [20]: 6.03
